Laboratory results taken from ChEMBL document CHEMBL1156678, “A new class of analgesic agents toward prostacyclin receptor inhibition: synthesis, biological studies and QSAR analysis of 1-hydroxyl-2-substituted phenyl-4,4,5,5-tetramethylimidazolines” (Eur J Med Chem, 2008).

Tests used:
[1] = test system: Mus musculus; test: Thrombotic toxicity in ICR mouse assessed as tail bleeding time at 1.3 mmol/kg, ip after 60 mins; assay type: organism-based; settings: in vivo, 1 h
Outline: (§1)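 Male ICR mice (25 ± 2 g) were kept one day on a 12/12 h light/dark cycle at 21 ± 2 °C. Each received a single i.p. dose of 1.30 mmol/kg in saline/DMSO/Tween-80 (0.2/0.01/0.02 ml), or the solvent only. The restrained mouse had 1 mm cut from the tail before dosing and at 5, 15, 30 and 60 min. Bleeding time (s) is reported as mean ± SD.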

[2] = Cardiovascular toxicity in rat aorta assessed as inhibition of noradrenaline-induced vasoconstriction at 5 mM relative to control; assay type: tissue-based; settings: isolated rat aorta
Outline: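 Rat aortic strips were contracted with noradrenaline, washed, stabilized for 30 min, and contracted again. At peak contraction, compound was added (final 5 × 10^-3 M) or vehicle alone. The relaxant response was recorded as percentage inhibition of the contraction.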

[3] = test system: Mus musculus; test: Analgesic activity in ICR mouse assessed as pain threshold variation at 0.13 mmol/kg, ip after 30 mins by tail flick test relative to control; assay type: functional
Outline: (§2)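 Male ICR mice (25 ± 2 g), kept on a 12/12 h light/dark cycle at 21 ± 2 °C for one day before use. Each received a single i.p. injection in 0.2 ml saline + 0.01 ml DMSO + 0.02 ml Tween-80. Vehicle-only mice served as controls. Basal tail-flick threshold was measured four times (BPT). Thresholds were then read every 30 min for 150 min. PTV = (post-dose threshold − BPT)/BPT. n = 10, x ± SD.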

[4] = test system: Mus musculus; test: Analgesic activity in ICR mouse assessed as pain threshold variation at 0.13 mmol/kg, ip after 60 mins by tail flick test relative to control; assay type: functional; outline: as §2
[5] = test system: Mus musculus; test: Analgesic activity in ICR mouse assessed as pain threshold variation at 0.13 mmol/kg, ip after 90 mins by tail flick test relative to control; assay type: functional; outline: as §2
[6] = test system: Mus musculus; test: Analgesic activity in ICR mouse assessed as pain threshold variation at 0.13 mmol/kg, ip after 120 mins by tail flick test; assay type: functional; outline: as §2
[7] = test system: Mus musculus; test: Analgesic activity in ICR mouse assessed as pain threshold variation at 0.13 mmol/kg, ip after 150 mins by tail flick test; assay type: functional; outline: as §2
[8] = test system: Mus musculus; test: Thrombotic toxicity in ICR mouse assessed as tail bleeding time at 1.3 mmol/kg, ip after 5 mins; assay type: organism-based; settings: in vivo; outline: as §1
[9] = test system: Mus musculus; test: Thrombotic toxicity in ICR mouse assessed as tail bleeding time at 1.3 mmol/kg, ip after 15 mins; assay type: organism-based; settings: in vivo, 0.25 h; outline: as §1
[10] = test system: Mus musculus; test: Thrombotic toxicity in ICR mouse assessed as tail bleeding time at 1.3 mmol/kg, ip after 30 mins; assay type: organism-based; settings: in vivo, 0.5 h; outline: as §1

Row | Compound | Activity [1] | inhibition at 5000 µM [2] | Activity [3] | Activity [4] | Activity [5] | Activity [6] | Activity [7] | Activity [8] | Activity [9] | Activity [10]
1 | CC1(C)N=C(c2ccc([N+](=O)[O-])cc2)N(O)C1(C)C | 117 s | 32.7% | 44.15% | 38.32% | 36.31% | 35.97% | 47.81% | 118 s | 117 s | 117 s
2 | CC1(C)N=C(c2ccc(Cl)cc2Cl)N(O)C1(C)C | 119 s | 15.9% | 46.97% | 46.31% | 44.1% | 46.12% | 45.99% | 117 s | 117 s | 119 s
3 | CN(C)c1ccc(C2=NC(C)(C)C(C)(C)N2O)cc1 | 119 s | 6.63% | 34.3% | 39.44% | 40.17% | 37.34% | 31.27% | 117 s | 117 s | 117 s
4 | CC1(C)N=C(c2ccccc2[N+](=O)[O-])N(O)C1(C)C | 118 s | 30.2% | 28.95% | 45.14% | 45.93% | 50.91% | 40.04% | 119 s | 119 s | 119 s
5 | COc1ccc(C2=NC(C)(C)C(C)(C)N2O)c(OC)c1 | 117 s | 23.3% | 52.93% | 44.85% | 44.96% | 38.34% | 37.89% | 118 s | 118 s | 119 s
6 | CC1(C)N=C(c2ccc(Cl)c(Cl)c2)N(O)C1(C)C | 117 s | 22.8% | 20.52% | 21.43% | 41.9% | 40.17% | 50.62% | 118 s | 118 s | 118 s
7 | CC1(C)N=C(c2cccc([N+](=O)[O-])c2)N(O)C1(C)C | 117 s | 31.8% | 52.76% | 62.07% | 63.46% | 60.26% | 70.83% | 117 s | 118 s | 119 s
8 | Cc1ccc(C2=NC(C)(C)C(C)(C)N2O)cc1 | 119 s | 16.7% | 42.06% | 55.16% | 48.82% | 39.96% | 45.41% | 119 s | 118 s | 117 s
9 | COc1cc(C2=NC(C)(C)C(C)(C)N2O)ccc1O | 117 s | 20.6% | 47.57% | 61.52% | 60.65% | 52.21% | 40.56% | 119 s | 118 s | 119 s
